Data on six molecules can be found in ChEMBL document CHEMBL4346663, “N-Cinnamoylanthranilates as human TRPA1 modulators: Structure-activity relationships and channel binding sites” (Eur J Med Chem, 2019).

Calls of active or inactive are those of the source. The rule behind the calls is not given here.

Data set [1] deals with T1, Transient receptor potential cation channel subfamily A member 1 (Homo sapiens, UniProt O75762). The data set can be described thus: Agonist activity at human TRPA1 expressed in HEK293 cells assessed as increase in calcium influx by Calcium-5 dye based fluorescence assay. Format: cell-based.
Data set [2] deals with Transient receptor potential cation channel subfamily A member 1 (Homo sapiens), O75762 [F944A]. The data set can be described thus: Agonist activity at human TRPA1 Phe944Ala mutant expressed in HEK293 cells assessed as Ca2+ influx at 30 uM by fluorescence assay. Type of data set: cell-based. In short, it runs like this:
(§1)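 HEK293 cells stably expressing hTRPA1 point mutants (C621A, F909A or F944A), single-cell cloned under G418 selection. Cells plated on poly-D-lysine for 48 h, loaded with Fluo-4AM 2 µM for 45 min at room temperature. FlexStation read (ex 485/em 538 nm): 20 s baseline, compound added, calcimycin added at 180 s. Response expressed as % calcimycin from ΔRFU, vehicle-subtracted, and compared with wild-type hTRPA1 cells.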

In data set [3] the test system is Transient receptor potential cation channel subfamily A member 1 (Homo sapiens), O75762 [F909A]. Briefly: Agonist activity at human TRPA1 Phe909Ala mutant expressed in HEK293 cells assessed as Ca2+ influx at 30 uM by fluorescence assay. Format: cell-based. In short, it runs like this: as §1
In data set [4] the target is T1, Transient receptor potential cation channel subfamily A member 1. Briefly: Agonist activity at human TRPA1 expressed in HEK293 cells assessed as increase in calcium influx by Fluo-4-AM dye based fluorescence assay. Type of data set: cell-based. The following applies: read-out: EC50. In short, it runs like this:
(§2)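 Stably transfected hTRPA1- or hTRPM8-HEK293 cells on poly-D-lysine plates for 48 h, loaded with Fluo-4AM (2 µM, 45 min, dark, room temperature), in isotonic HEPES buffer pH 7.4. FlexStation 240 s run: 20 s baseline, compound added, calcimycin added at 180 s. ΔRFU expressed as % calcimycin, DMSO-subtracted. Screening N = 3. Dose-response curves fitted for logEC50 (N = 3 in duplicate or triplicate).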

Data set [5] has as its target T2, Transient receptor potential cation channel subfamily M member 8 (Homo sapiens, UniProt Q7Z2W7). Briefly: Antagonist activity at human TRPM8 expressed in HEK293 cells assessed as increase in calcium influx at 100 uM incubated for 10 mins prior to WS5 challenge by Fluo-4-AM dye based fluorescence assay relative to WS5. Format: cell-based. Set-up: scale not given: the % may be the effect or the level left. In short, it runs like this: (§3)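 hTRPM8-HEK293 cells loaded with Fluo-4AM (2 µM, 45 min). Test compound pre-incubated 10 min before WS5 standard agonist. FlexStation fluorescence at 485/538 nm. ΔRFU given as % of WS5 response after DMSO vehicle subtraction. N = 3. IC50 from dose-response curves.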
Target sequence in this assay (Q7Z2W7 whole entry, looked up): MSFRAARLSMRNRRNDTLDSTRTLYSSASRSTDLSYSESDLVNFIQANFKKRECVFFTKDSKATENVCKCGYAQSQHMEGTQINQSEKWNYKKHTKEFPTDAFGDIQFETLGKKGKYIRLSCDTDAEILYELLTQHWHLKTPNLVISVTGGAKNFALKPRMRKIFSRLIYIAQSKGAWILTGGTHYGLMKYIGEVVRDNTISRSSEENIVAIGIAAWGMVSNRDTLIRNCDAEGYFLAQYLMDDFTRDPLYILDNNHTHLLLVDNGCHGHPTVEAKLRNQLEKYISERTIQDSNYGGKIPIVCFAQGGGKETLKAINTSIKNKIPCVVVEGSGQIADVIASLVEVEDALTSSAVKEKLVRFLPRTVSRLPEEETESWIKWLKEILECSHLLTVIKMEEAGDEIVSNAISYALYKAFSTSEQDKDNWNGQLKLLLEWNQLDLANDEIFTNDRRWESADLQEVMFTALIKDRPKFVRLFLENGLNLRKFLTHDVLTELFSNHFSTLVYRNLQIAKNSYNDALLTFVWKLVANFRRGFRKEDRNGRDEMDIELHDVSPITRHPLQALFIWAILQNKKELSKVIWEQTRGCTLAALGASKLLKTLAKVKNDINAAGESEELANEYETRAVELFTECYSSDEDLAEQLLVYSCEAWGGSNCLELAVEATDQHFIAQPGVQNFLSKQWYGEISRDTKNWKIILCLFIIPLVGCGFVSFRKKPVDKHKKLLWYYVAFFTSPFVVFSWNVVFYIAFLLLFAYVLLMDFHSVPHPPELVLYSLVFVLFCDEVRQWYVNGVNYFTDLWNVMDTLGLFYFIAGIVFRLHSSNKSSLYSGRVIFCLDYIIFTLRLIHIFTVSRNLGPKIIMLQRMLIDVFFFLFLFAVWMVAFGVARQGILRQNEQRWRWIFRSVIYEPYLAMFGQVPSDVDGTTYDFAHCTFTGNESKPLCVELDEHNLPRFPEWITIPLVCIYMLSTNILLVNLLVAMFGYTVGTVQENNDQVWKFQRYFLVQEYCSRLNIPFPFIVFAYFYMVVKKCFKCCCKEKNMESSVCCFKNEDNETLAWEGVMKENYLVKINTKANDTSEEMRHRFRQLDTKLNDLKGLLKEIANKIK

For data set [6], the target named is T2, Transient receptor potential cation channel subfamily M member 8. The data set can be described thus: Agonist activity at human TRPM8 expressed in HEK293 cells assessed as increase in calcium influx at 100 uM by Fluo-4-AM dye based fluorescence assay relative to calcimycin. Type of data set: cell-based. In short, it runs like this: as §2
Target sequence in this assay (Q7Z2W7 whole entry, looked up): as above
The subject of data set [7] is Transient receptor potential cation channel subfamily A member 1 (Homo sapiens), O75762 [F944A]. The data set can be described thus: Agonist activity at human TRPA1 Phe944Ala mutant expressed in HEK293 cells assessed as Ca2+ influx at 10 uM by fluorescence assay. Type of data set: cell-based. In short, it runs like this: as §1
The target of data set [8] is T2, Transient receptor potential cation channel subfamily M member 8. Briefly: Antagonist activity at human TRPM8 expressed in HEK293 cells assessed as inhibition in WS5-induced increase in calcium influx incubated for 10 mins prior to WS5 challenge by Fluo-4-AM dye based fluorescence assay. Type of data set: cell-based. In short, it runs like this: as §3
Target sequence in this assay (Q7Z2W7 whole entry): as the sequence (Q7Z2W7 whole entry, looked up) above
For data set [9], the system named is Transient receptor potential cation channel subfamily A member 1 (Homo sapiens), O75762 [F909A]. The data set can be described thus: Agonist activity at human TRPA1 Phe909Ala mutant expressed in HEK293 cells assessed as Ca2+ influx at 10 uM by fluorescence assay. Type of data set: cell-based. In short, it runs like this:
as §1

The species entered for data set [10] is Cavia porcellus. The data set can be described thus: Agonist activity at TRPA1 in Dunkin-Hartley guinea pig vagus nerve assessed as activation of vagus nerve by measuring depolarization at 100 uM […]. In short, it runs like this: (§4)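 Isolated vagus nerves from male Dunkin-Hartley guinea pigs (300-400 g, eight animals). Compound DMSO stocks diluted 1000× in Krebs-Henseleit buffer. Viability checked with capsaicin (1 µM) at the start and acrolein (300 µM) at the end. Single non-cumulative concentrations applied for 2 min each, with KH wash to baseline between them. DMSO vehicle run alike. Depolarization recorded in mV.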

In data set [11] the target is T2, Transient receptor potential cation channel subfamily M member 8. The data set can be described thus: Agonist activity at human TRPM8 expressed in HEK293 cells assessed as increase in calcium influx at 30 uM by Fluo-4-AM dye based fluorescence assay relative to calcimycin. Type of data set: cell-based. In short, it runs like this: as §2
Target sequence in this assay (Q7Z2W7 whole entry, looked up): as above
The target of data set [12] is T1, Transient receptor potential cation channel subfamily A member 1. The data set can be described thus: Antagonist activity at human TRPA1 expressed in HEK293 cells assessed as increase in calcium influx at 100 uM incubated for 10 mins prior to CA addition by Fluo-4-AM dye based fluorescence assay relative to CA. Further details: scale not given: the % may be the effect or the level left. Format: cell-based. In short, it runs like this: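 hTRPA1-HEK293 cells loaded with Fluo-4AM (2 µM). Compound pre-incubated 10 min, then cinnamaldehyde standard agonist added. FlexStation read, ex 485/em 538 nm. ΔRFU normalized to the CA response set at 100 % after DMSO vehicle subtraction. N = 3. logIC50 taken from dose-response fits.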

Data set [13] is described as follows: Dissociation constant, pKa of the compound at pH 7.4. Type of data set: physicochemical.
For data set [14], the species on record is Cavia porcellus. Briefly: Antagonist activity at TRPA1 in Dunkin-Hartley guinea pig vagus nerve assessed as inhibition of ACR-stimulated vagus nerve by measuring depolarization at 100 uM incubated for 10 mins followed by ACR stimulation for 140 secs […]. In short, it runs like this: (§5)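 Guinea pig vagus nerve (male Dunkin-Hartley) in Krebs-Henseleit buffer; compound from DMSO stock diluted 1000×. Two control acrolein (300 µM, 2 min) responses, each washed to baseline. Then 10 min compound pretreatment and re-stimulation with acrolein 300 µM for 2 min 20 s. After washout, a recovery acrolein response was taken. Depolarization recorded in mV.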

Data set [15] addresses T1, Transient receptor potential cation channel subfamily A member 1. Briefly: Agonist activity at human TRPA1 expressed in HEK293 cells assessed as increase in calcium influx at 30 uM by Fluo-4-AM dye based fluorescence assay relative to calcimycin. Format: cell-based. In short, it runs like this:
as §2

For data set [16], the species on record is Cavia porcellus. The data set can be described thus: Antagonist activity at TRPA1 in Dunkin-Hartley guinea pig vagus nerve assessed as inhibition of ACR-stimulated vagus nerve by measuring depolarization at 300 uM incubated for 10 mins followed by ACR stimulation for 140 secs […]. In short, it runs like this:
as §5

The test system of data set [17] is Transient receptor potential cation channel subfamily A member 1 (Homo sapiens), O75762 [F909A]. The data set can be described thus: Antagonist activity at human TRPA1 Phe909Ala mutant expressed in HEK293 cells assessed as Ca2+ influx at 100 uM by fluorescence assay. Format: cell-based. In short, it runs like this: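 hTRPA1 F909A or F944A mutant HEK293 stable clones, loaded with Fluo-4AM (2 µM, 45 min, room temperature). Compound pre-incubated 10 min before the standard agonist was added. FlexStation fluorescence (485/538 nm). ΔRFU normalized to the standard agonist response set at 100 %, after DMSO vehicle subtraction.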

Data set [18] addresses T1, Transient receptor potential cation channel subfamily A member 1. Briefly: Antagonist activity at human TRPA1 expressed in HEK293 cells assessed as inhibition of CA-induced increase in calcium influx incubated for 10 mins prior to CA addition by Fluo-4-AM dye based fluorescence assayy. Format: cell-based.
The species entered for data set [19] is Cavia porcellus. The data set can be described thus: Agonist activity at TRPA1 in Dunkin-Hartley guinea pig vagus nerve assessed as activation of vagus nerve by measuring depolarization at 300 uM […]. In short, it runs like this: as §4
For data set [20], the system named is Transient receptor potential cation channel subfamily A member 1 (Homo sapiens), O75762 [F909A]. The data set can be described thus: Agonist activity at human TRPA1 Phe909Ala mutant expressed in HEK293 cells assessed as Ca2+ influx at 100 uM by fluorescence assay. Format: cell-based. In short, it runs like this:
(§6)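 HEK293 cells stably expressing hTRPA1 point mutants, made by FuGENE 6 transfection, G418 (0.5 mg ml-1) selection and single-cell cloning, grown in DMEM with 25 mM HEPES, 10% FBS and geneticin. Ca2+ influx was read by Fluo dye fluorescence at room temperature, with calcimycin added at the end. Response was ΔRFU as % of calcimycin, with the DMSO vehicle subtracted.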

The subject of data set [21] is Transient receptor potential cation channel subfamily A member 1 (Homo sapiens), O75762 [F944A]. The data set can be described thus: Agonist activity at human TRPA1 Phe944Ala mutant expressed in HEK293 cells assessed as Ca2+ influx at 100 uM by fluorescence assay. Type of data set: cell-based. In short, it runs like this:
as §6

Data set [22] addresses T1, Transient receptor potential cation channel subfamily A member 1. Briefly: Agonist activity at human TRPA1 expressed in HEK293 assessed as increase in calcium influx by […]. Format: cell-based.
The target in data set [23] is T3, Transient receptor potential cation channel subfamily A member 1 (Mus musculus, UniProt Q8BLA8). The data set can be described thus: Agonist activity at mouse TRPA1 expressed in CHO cells assessed as increase in calcium influx by patch clamp electrophysiology method. Type of data set: cell-based.
In data set [24] the test system is Transient receptor potential cation channel subfamily A member 1 (Homo sapiens), O75762 [C621A]. Briefly: Agonist activity at human TRPA1 […] mutant expressed in HEK293 cells assessed as Ca2+ influx at 100 uM by fluorescence assay. Type of data set: cell-based.
The target of data set [25] is T3, Transient receptor potential cation channel subfamily A member 1. The data set can be described thus: Agonist activity at mouse TRPA1 expressed in CHO cells assessed as increase in calcium influx by Fluo-3 based FLIPR analysis. Type of data set: cell-based.

T1 sequence (O75762 whole entry): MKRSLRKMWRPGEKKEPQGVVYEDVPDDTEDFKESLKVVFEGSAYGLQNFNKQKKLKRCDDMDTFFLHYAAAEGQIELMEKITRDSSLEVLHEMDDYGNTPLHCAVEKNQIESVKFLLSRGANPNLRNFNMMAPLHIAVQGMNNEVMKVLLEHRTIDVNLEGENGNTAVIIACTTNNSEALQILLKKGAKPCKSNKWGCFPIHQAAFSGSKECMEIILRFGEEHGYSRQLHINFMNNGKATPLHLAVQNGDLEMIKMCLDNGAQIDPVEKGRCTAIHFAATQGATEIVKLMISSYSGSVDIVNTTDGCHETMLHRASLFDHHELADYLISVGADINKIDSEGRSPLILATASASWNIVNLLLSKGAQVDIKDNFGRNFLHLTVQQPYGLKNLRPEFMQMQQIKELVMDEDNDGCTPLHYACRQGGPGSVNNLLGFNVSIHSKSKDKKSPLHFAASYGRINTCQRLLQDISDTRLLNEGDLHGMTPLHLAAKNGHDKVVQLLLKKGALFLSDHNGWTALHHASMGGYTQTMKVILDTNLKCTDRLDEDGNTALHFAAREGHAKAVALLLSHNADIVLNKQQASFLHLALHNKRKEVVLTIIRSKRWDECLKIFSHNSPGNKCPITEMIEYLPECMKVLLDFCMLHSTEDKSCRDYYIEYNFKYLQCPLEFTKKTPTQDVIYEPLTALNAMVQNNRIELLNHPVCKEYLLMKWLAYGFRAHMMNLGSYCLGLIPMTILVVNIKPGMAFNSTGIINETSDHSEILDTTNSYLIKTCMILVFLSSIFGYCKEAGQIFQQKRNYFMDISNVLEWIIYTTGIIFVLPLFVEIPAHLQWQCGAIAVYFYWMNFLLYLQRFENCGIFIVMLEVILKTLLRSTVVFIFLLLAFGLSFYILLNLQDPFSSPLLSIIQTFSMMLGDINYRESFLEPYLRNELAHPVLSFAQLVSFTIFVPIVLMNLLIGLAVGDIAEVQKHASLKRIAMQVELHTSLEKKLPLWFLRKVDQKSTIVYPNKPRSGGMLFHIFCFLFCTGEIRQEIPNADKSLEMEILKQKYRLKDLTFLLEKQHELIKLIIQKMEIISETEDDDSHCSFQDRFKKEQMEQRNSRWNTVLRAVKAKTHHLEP
Chain of Transient receptor potential cation channel subfamily A member 1 (Homo sapiens), O75762 [F909A] (O75762 whole entry F909A): as the sequence (O75762 whole entry) above, with F909A counted along it
Chain of Transient receptor potential cation channel subfamily A member 1 (Homo sapiens), O75762 [F944A] (O75762 whole entry F944A): as the sequence (O75762 whole entry) above, with F944A counted along it
T3 sequence (Q8BLA8 whole entry): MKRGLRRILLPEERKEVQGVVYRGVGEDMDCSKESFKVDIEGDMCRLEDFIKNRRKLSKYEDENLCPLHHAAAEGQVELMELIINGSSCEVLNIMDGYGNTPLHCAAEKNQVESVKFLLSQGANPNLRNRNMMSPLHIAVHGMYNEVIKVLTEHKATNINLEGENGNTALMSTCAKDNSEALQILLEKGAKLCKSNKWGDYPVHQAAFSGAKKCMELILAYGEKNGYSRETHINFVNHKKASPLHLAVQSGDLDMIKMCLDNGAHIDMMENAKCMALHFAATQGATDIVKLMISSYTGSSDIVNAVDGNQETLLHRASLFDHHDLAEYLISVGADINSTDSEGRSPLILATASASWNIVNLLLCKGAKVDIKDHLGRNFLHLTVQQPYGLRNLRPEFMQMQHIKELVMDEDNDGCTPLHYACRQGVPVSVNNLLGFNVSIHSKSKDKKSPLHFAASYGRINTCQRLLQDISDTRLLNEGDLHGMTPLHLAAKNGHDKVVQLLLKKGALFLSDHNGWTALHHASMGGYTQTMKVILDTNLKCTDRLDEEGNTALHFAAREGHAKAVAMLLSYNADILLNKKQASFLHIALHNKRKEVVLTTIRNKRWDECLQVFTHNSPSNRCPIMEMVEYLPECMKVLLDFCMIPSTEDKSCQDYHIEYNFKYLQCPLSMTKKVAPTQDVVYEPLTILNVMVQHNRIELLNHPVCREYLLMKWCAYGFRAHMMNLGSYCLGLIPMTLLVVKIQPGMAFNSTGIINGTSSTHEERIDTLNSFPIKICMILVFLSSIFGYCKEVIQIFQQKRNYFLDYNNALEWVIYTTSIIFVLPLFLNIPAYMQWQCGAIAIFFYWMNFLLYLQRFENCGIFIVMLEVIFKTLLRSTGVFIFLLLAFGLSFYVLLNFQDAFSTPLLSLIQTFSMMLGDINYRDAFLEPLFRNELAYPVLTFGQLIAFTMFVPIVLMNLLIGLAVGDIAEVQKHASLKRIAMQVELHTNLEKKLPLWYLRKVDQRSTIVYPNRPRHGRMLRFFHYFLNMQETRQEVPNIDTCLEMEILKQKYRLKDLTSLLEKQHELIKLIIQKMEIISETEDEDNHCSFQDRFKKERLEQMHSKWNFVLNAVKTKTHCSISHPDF
Chain of Transient receptor potential cation channel subfamily A member 1 (Homo sapiens), O75762 [C621A] (O75762 whole entry C621A): as the sequence (O75762 whole entry) above, with C621A counted along it

Regarding `CC(Cc1ccc(O)c(O)c1)C(C)Cc1ccc(O)c(O)c1` (stereo not given) [NORDIHYDROGUAIARETIC ACID], the EC50 in [1] is 4.9 µM; in [4], 35 µM. Moreover, the result in data set [2] was inactive. Also, the outcome in data set [3] was Active.

For the molecule `O=C(/C=C/c1ccc(C(F)(F)F)cc1)Nc1ccccc1C(=O)O`, the outcome (in data set [2]; in data set [3]; in data set [9]; in the data set filed under Cavia porcellus [10]) was Active. Also, the Activity in data set [5] was 17%; in [12], 28%; in data set [15], 51%. The outcome in data set [6], in [7] and in [11] was inactive. The half-maximal inhibitory concentration (IC50) in [8] amounted to 34 µM. For the same molecule, in [4], the EC50 was found to be 27 µM. Further, the pKa in data set [13] was 3.4. Further, in the data set listed under Cavia porcellus [14], the inhibition entry is “inactive”.

On to `O=C(/C=C/c1ccc(O)cc1)Nc1ccccc1C(=O)O`, for which, in the data set filed under Cavia porcellus [16], the inhibition result is “inactive”. Moreover, the result in [17], in [6] and in [11] was inactive. The Activity in data set [5] was found to be 70%; in data set [12], 35%; in data set [15], 1%. In addition, the half-maximal inhibitory concentration (IC50) in [18] came out at 43 µM. In addition, the pKa in data set [13] turned out to be 3.5. For the same molecule, the outcome in the data set filed under Cavia porcellus [19] was Active.

As to `C=CCc1ccc(O)c(OC)c1` [EUGENOL], in data set [20], the result was Active. Besides, the outcome in [21] was inactive. Further, the half-maximal effective concentration (EC50) in [22] came to 261 µM; in [4], 168 µM.

In the case of `CC1CCC(C(C)C)C(O)C1` (stereo not given) [MENTHOL], the outcome in data set [20], in [21] and in data set [24] was inactive. Also, the 50% effective concentration (EC50) in data set [4] stood at 30 µM; in data set [23] it was 95 µM.

Regarding `O=C/C=C/c1ccccc1`, in data set [3], the result was Active. Also, the half-maximal effective concentration (EC50) in data set [4] is 9 µM; in data set [25], 61 µM.
